Measurements taken from ChEMBL document CHEMBL2040794, “Synthesis and structure-activity analysis of new phosphonium salts with potent activity against African trypanosomes” (J Med Chem, 2012).
Activity calls are given as the source filed them. No cut-off for these calls is given here.

Experiments:
[1] = test system: Trypanosoma brucei brucei; test: Resistance factor, ratio of EC50 for diminazene-, pentamidine-, and melaminophenyl arsenical-resistant HAPT1-deficient Trypanosoma brucei brucei B48 to EC50 for wild type Trypanosoma brucei brucei Lister 427; type: functional
In short: (§1)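 Resistance factor is the EC50 in the resistant line (TbAT1-KO or B48) divided by the EC50 in wild-type s427. […] Resistant and wild-type EC50s were compared by Student t-test.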

L6 = test: Cytotoxicity against rat L6 cells after 72 hrs by alamar blue assay; type: cell-based; settings: Rattus norvegicus, L6, 72 h
[2] = test system: Trypanosoma brucei brucei; test: Antitrypanosomal activity against Trypanosoma brucei brucei bloodstream forms assessed as decrease in cell count at 0.25 uM treated for 48 hrs followed by washout after 4 hrs by hemocytometric analysis; type: functional, organism-based
In short: (§2)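 T. b. brucei bloodstream forms seeded at 10⁵ cells/mL with 0.25 μM compound; drug removed by centrifugation (1100g) after 30 min or 4 h and cells resuspended in drug-free fresh medium, or fresh medium still containing 0.25 μM compound; drug-free control run alongside. Growth followed over 48 h by microscopic hemocytometer counts in triplicate, averages reported.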

[3] = test system: Trypanosoma brucei brucei; test: Antitrypanosomal activity against Trypanosoma brucei brucei bloodstream forms assessed as decrease in cell count at 0.25 uM treated for 48 hrs followed by washout after 30 mins and measured after 48 hrs by hemocytometric analysis; type: functional, organism-based; in short: as §2
[4] = test system: Trypanosoma brucei brucei; test: Antitrypanosomal activity against diminazene-, pentamidine-, and melaminophenyl arsenical-resistant HAPT1-deficient Trypanosoma brucei brucei B48 after 3 days by alamar blue assay; type: functional, organism-based; settings: Trypanosoma brucei, B48, 72 h
In short: (§3)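 Bloodstream-form T. b. brucei (wild-type s427; TbAT1-KO, made from s427 by TbAT1 deletion; B48, selected from TbAT1-KO in vitro on pentamidine, lacking functional HAPT1). Cells were exposed to compound for 48 h, then resazurin (Alamar blue) was added for a further 24 h. A single fluorescence reading gave EC50.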

[5] = test system: Trypanosoma brucei brucei; test: Antitrypanosomal activity against Trypanosoma brucei brucei bloodstream forms assessed as decrease in cell count at 0.25 uM treated for 48 hrs followed by washout after 4 hrs measured after 44 hrs by hemocytometric analysis; type: functional, organism-based; in short: as §2
[6] = Cytotoxicity against human HEK cells after 3 days by alamar blue assay; type: cell-based, HEK293; settings: Homo sapiens, HEK293, 72 h
In short: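 Human embryonic kidney cells tested by resazurin (Alamar blue) assay: 48 h with compound, then 24 h more after dye addition, single reading; EC₅₀ derived.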

[7] = test system: Trypanosoma brucei brucei; test: Resistance factor, ratio of EC50 for diminazene aceturate-resistant TbAT1 gene-deficient Trypanosoma brucei brucei AT1-KO to EC50 for wild type Trypanosoma brucei brucei Lister 427; type: functional; in short: as §1
[8] = test system: Trypanosoma brucei brucei; test: Antitrypanosomal activity against diminazene aceturate-resistant TbAT1 gene-deficient Trypanosoma brucei brucei AT1-KO after 3 days by alamar blue assay; type: functional, organism-based; settings: Trypanosoma brucei, AT1-KO, 72 h; in short: as §3
[9] = test system: Trypanosoma brucei brucei; test: Antitrypanosomal activity against wild type Trypanosoma brucei brucei Lister 427 after 3 days by alamar blue assay; type: functional, organism-based; settings: Trypanosoma brucei, Lister 427, 72 h; in short: as §3
[10] = test system: Trypanosoma brucei rhodesiense; test: Antitrypanosomal activity against Trypanosoma brucei rhodesiense STIB900 infected in rat L6 cells after 72 hrs by alamar blue assay; type: functional, organism-based; settings: Trypanosoma brucei, STIB900, 72 h
[11] = Inhibition of Trypanosoma brucei brucei LAPT1 assessed as [3H]-pentamidine uptake after 120 secs by scintillation counting
In short: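 LAPT1 transport: late-log trypanosomes from HMI-9/10% FBS culture washed into pH 7.3 HEPES-bicarbonate-glucose buffer; 1 μM final [³H]-pentamidine uptake over 120 s with competitor. Uptake terminated with 2 mM ice-cold pentamidine and oil centrifugation; counted by scintillation, Ki from sigmoid curves; triplicate, at least three separate occasions.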

[12] = Selectivity index, ratio of EC50 for rat L6 cells to EC50 for Trypanosoma brucei rhodesiense STIB900; type: toxicity, cell-based; settings: L6 cells, read-out: Ratio EC50
In short: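 Ratio of EC₅₀ in L6 cells to EC₅₀ against T. b. rhodesiense STIB900, both from Alamar blue assays.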

[13] = Selectivity index, ratio of EC50 for human HEK cells to EC50 for wild type Trypanosoma brucei brucei Lister 427; type: toxicity, cell-based, HEK293; settings: HEK cells, read-out: Ratio EC50
In short: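 Ratio of EC₅₀ in HEK cells to EC₅₀ in wild-type T. b. brucei s427, both from resazurin assays.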

[14] = test system: Trypanosoma brucei brucei; test: Antitrypanosomal activity against wild type Trypanosoma brucei brucei Lister 427 assessed as decrease in viability at 70 to 120 times EC50 after 8 hrs by propidium iodide staining-based fluorescence microscopic analysis; type: functional, organism-based
In short: (§4)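 Real-time propidium iodide integrity assay: 5 × 10⁵ trypanosomes per well in HMI-9 plus 10% FBS containing 9 μM PI, 37 °C, 5% CO₂. Fluorescence read on a plate fluorimeter (ex 544/em 620 nm) every 2 min for 250 cycles, more than 8 h. Strains run in parallel on one plate.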

[15] = Inhibition of Trypanosoma brucei brucei HAPT1 assessed as [3H]-pentamidine uptake after 60 secs by scintillation counting
In short: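 HAPT1 transport: late-log T. b. brucei grown in HMI-9 + 10% FBS, washed into HEPES/bicarbonate assay buffer with 14 mM glucose, pH 7.3. [³H]-pentamidine at 30 nM final for 60 s with inhibitor; stopped with 2 mM ice-cold unlabeled pentamidine and spin through oil. Scintillation counting, sigmoid fit for Ki; triplicates, ≥3 independent experiments.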

[16] = test system: Trypanosoma brucei brucei; test: Antitrypanosomal activity against diminazene aceturate-resistant TbAT1 gene-deficient Trypanosoma brucei brucei AT1-KO assessed as decrease in viability at > 3.3 uM after 8 hrs by propidium iodide staining-based fluorescence microscopic analysis; type: functional, organism-based
In short: (§5)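 Trypanosomes at 5 × 10⁵ cells/well in HMI-9 with 10% FBS and 9 μM propidium iodide, with compound at a range of concentrations. Fluorescence (ex 544, em 620 nm) was read every 2 min for 250 cycles (>8 h) at 37 °C and 5% CO2. All three strains ran in parallel on one plate, with drug-free controls.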

[17] = test system: Trypanosoma brucei brucei; test: Antitrypanosomal activity against diminazene-, pentamidine-, and melaminophenyl arsenical-resistant HAPT1-deficient Trypanosoma brucei brucei B48 harboring HAPT mutant gene assessed as decrease in viability at 15 times EC50 after 8 hrs by propidium iodide staining-based fluorescence microscopic analysis; type: functional, organism-based; in short: as §5
[18] = test system: Trypanosoma brucei brucei; test: Antitrypanosomal activity against wild type Trypanosoma brucei brucei Lister 427 assessed as decrease in viability at > 3.3 uM after 8 hrs by propidium iodide staining-based fluorescence microscopic analysis; type: functional, organism-based; in short: as §4
[19] = test system: Trypanosoma brucei brucei; test: Antitrypanosomal activity against diminazene aceturate-resistant TbAT1 gene-deficient Trypanosoma brucei brucei AT1-KO assessed as decrease in viability at 15 times EC50 after 8 hrs by propidium iodide staining-based fluorescence microscopic analysis; type: functional, organism-based; in short: as §5
[20] = test system: Trypanosoma brucei brucei; test: Antitrypanosomal activity against diminazene-, pentamidine-, and melaminophenyl arsenical-resistant HAPT1-deficient Trypanosoma brucei brucei B48 harboring HAPT mutant gene assessed as decrease in viability at > 3.3 uM after 8 hrs by propidium iodide staining-based fluorescence microscopic analysis; type: functional, organism-based; in short: as §5
[21] = test system: Trypanosoma brucei brucei; test: Antitrypanosomal activity against Trypanosoma brucei brucei bloodstream forms assessed as decrease in cell count at 2 times EC50 after 12 hrs by hemocytometric analysis; type: functional, organism-based
In short: (§6)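 Bloodstream-form T. b. brucei cultures started at 10⁵ cells/mL, with or without a range of compound concentrations (0.05, 0.25, 1 μM for the example shown) present continuously. Cell density tracked over 48 h by manual hemocytometer counts done in triplicate; mean values plotted.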

[22] = test system: Trypanosoma brucei brucei; test: Antitrypanosomal activity against Trypanosoma brucei brucei bloodstream forms assessed as decrease in cell count at EC50 after 36 hrs by hemocytometric analysis; type: functional, organism-based; in short: as §6
[23] = test system: Trypanosoma brucei brucei; test: Antitrypanosomal activity against wild type Trypanosoma brucei brucei Lister 427 assessed as decrease in viability at >700 times EC50 after 8 hrs by propidium iodide staining-based fluorescence microscopic analysis; type: functional, organism-based; in short: as §4

| SMILES | Ratio EC50 [1] | EC50 (L6) | Activity [2] | Activity [3] | EC50 [4] | Activity [5] | EC50 [6] | Ratio EC50 [7] | EC50 [8] | EC50 [9] | EC50 [10] | Ki [11] | selectivity ratio [12] | selectivity ratio [13] | Ki [15] | further results |
| --- | --- | --- | --- | --- | --- | --- | --- | --- | --- | --- | --- | --- | --- | --- | --- | --- |
| CCCCCC[P+](CCCCCC)(CCCCCC)Cc1ccc(Cc2ccc(C[P+](CCCCCC)(CCCCCC)CCCCCC)cc2)cc1.[Br-].[Br-] | 1.2 | 964 nM | Active | inactive | 39 nM | Active | 18100 nM | 1 | 33 nM | 33 nM | 180 nM | 9500 nM | 5 | 543 | – | – |
| CCCCC[P+](CCCCC)(CCCCC)Cc1ccc(C(=O)c2ccc(C[P+](CCCCC)(CCCCC)CCCCC)cc2)cc1.[Br-].[Br-] | 0.9 | 8700 nM | – | – | 180 nM | – | 66800 nM | 0.8 | 170 nM | 200 nM | 289 nM | 2200 nM | 30 | 338 | 5200 nM | Activity [14]: Active; Activity [16]: Active; Activity [17]: Active; Activity [18]: Active; Activity [19]: Active; Activity [20]: Active |
| CCCCCC[P+](CCCCCC)(CCCCCC)Cc1ccc(Oc2ccc(C[P+](CCCCCC)(CCCCCC)CCCCCC)cc2)cc1.[Br-].[Br-] | 1.1 | 1030 nM | Active | inactive | 41 nM | Active | 22100 nM | 1.2 | 45 nM | 37 nM | 109 nM | 7200 nM | 9 | 593 | 53000 nM | Activity [21]: Active; Activity [22]: Active |
| Cc1ccc([P+](Cc2ccc(Oc3ccc(C[P+](c4ccc(C)cc4)(c4ccc(C)cc4)c4ccc(C)cc4)cc3)cc2)(c2ccc(C)cc2)c2ccc(C)cc2)cc1.[Br-].[Br-] | 0.8 | 2340 nM | Active | inactive | 21 nM | Active | 85700 nM | 1 | 25 nM | 24 nM | 170 nM | – | 14 | 3570 | – | – |
| C[P+](C)(C)Cc1ccc(C(=O)c2ccc(C[P+](C)(C)C)cc2)cc1 | – | > 173000 nM | – | – | > 100000 nM | – | – | – | > 100000 nM | > 100000 nM | 127000 nM | > 250000 nM | – | – | > 250000 nM | – |
| CC(=O)N(c1ccc(C[P+](c2ccc(C)cc2)(c2ccc(C)cc2)c2ccc(C)cc2)cc1)c1ccc(C[P+](c2ccc(C)cc2)(c2ccc(C)cc2)c2ccc(C)cc2)cc1.[Br-].[Br-] | 0.9 | 21800 nM | – | – | 290 nM | – | > 300000 nM | 0.9 | 300 nM | 320 nM | 159 nM | 3600 nM | 137 | > 930 | 9200 nM | – |
| N=C(N)c1ccc(OCCCCCOc2ccc(C(=N)N)cc2)cc1 [PENTAMIDINE] | 70.9 | – | – | – | 567 nM | – | – | 1.1 | 9 nM | 8 nM | – | 56200 nM | – | – | 36 nM | – |
| Cc1ccc(C[P+](c2ccccc2)(c2ccccc2)c2ccccc2)cc1 | – | – | – | – | – | – | – | – | – | – | – | – | – | – | – | Activity [23]: Active |
